Among the data in PubChem BioAssay AID493089 (Broad Institute, 2011) are AC50 and activity change, negative = inhibition values, retold here.

Experiment [1] relates to C. albicans CaCi-2 + fluconazole growth, Alamar Blue, 48 h. Description: growth inhibition of fluconazole-resistant C. albicans, confirmation, CaCi-2 isolate, dry powder retest, set 2 (AID 493089). Summed up:
(§1)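 System – fluconazole-resistant Candida albicans clinical isolate CaCi-2 · Times – 48 h compound exposure, 37 °C, 90% humidity, 2 h dye · Signal – Alamar Blue fluorescence, Ex 544 nm, Em 590 nm · Measure – relative growth, signal decrease as inhibition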

Assay in experiment [2]: as above
As to conditions: C. albicans CaCi-2 (fluconazole-resistant clinical isolate) + fluconazole growth, Alamar Blue, 48 h. The method, boiled down:
as §1

Several values for one entry are separate records, joined by “and”; a condition that tells them apart may be missing. Equal values may be shown once. Results filed as inconclusive are left out. Activity calls are given as the source filed them.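 How the source made its calls: active means fitted half-maximal dose no more than ten times the top valid dose tested, with signal falling; inconclusive means flat curve at 30 to 70% inhibition, or poor fit; inactive means the rest, including rising signal.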

The term AC50 denotes the concentration giving half of the maximal activity seen. Take `O=c1c2[nH]c3ccccc3c2nc2n1CCS2`: the AC50 in experiment [1] was 10500 nM.

Turning to `COc1ccc(NC(=O)Cn2c3ccccc3c3nc4n(c(=O)c32)CCS4)cc1`, the AC50 in experiment [1] is 3020 nM. For `COc1ccc2c(c1)c1nc3n(c(=O)c1n2CC(=O)N1CCC(C)CC1)CCS3`, the activity change, negative = inhibition in experiment [2] (at 1.2 µM (top of the series)) is -8.53% (inactive).

As for `COC(=O)Cn1nc(-c2ccccc2)c2ccccc21`, the half-maximal activity concentration (AC50) in experiment [1] was 2890 nM. On to `N#Cc1cccc(N2CCN(C(=O)c3ccc(Cl)cc3)CC2)n1`, for which the activity change, negative = inhibition in experiment [2] (at 12 µM (top of the series)) is -7.37% (inactive). As to `O=C(Cn1c2ccc(F)cc2c2nc3n(c(=O)c21)CCS3)N1CCCCC1`, in experiment [1], the half-maximal activity concentration (AC50) is 628 nM. In the case of `O=C(Cn1c2ccc(F)cc2c2nc3n(c(=O)c21)CCS3)N1CCCCCC1`, in experiment [1], the AC50 is 1490 nM.

For `O=C(Cn1c2ccccc2c2nc3n(c(=O)c21)CCCS3)c1ccc(F)cc1`, the activity change, negative = inhibition in experiment [2] (at 12 µM (top of the series)) was -21.3% (inactive). As to `O=C(Cn1c2ccccc2c2nc3n(c(=O)c21)CCS3)N1CCCC1`, the concentration at half-maximal activity (AC50) in experiment [1] was 1100 nM and 3520 nM. Still for that read-out and setting: the value for `O=c1c2[nH]c3ccc(F)cc3c2nc2n1CCS2` was 3410 nM. For `COC(=O)Cn1c(-c2ccccc2)nc2ccccc21`, in experiment [2] (at 12 µM (top of the series)), the activity change, negative = inhibition was -10.6% (inactive).

Regarding `O=C(Cn1c2ccc(F)cc2c2nc3n(c(=O)c21)CCS3)N1CCCC1`, in experiment [1], the AC50 was 583 nM. On the same count and under the same terms, the value for `CCN(CC)C(=O)Cn1c2ccccc2c2nc3n(c(=O)c21)CCS3` was 1740 nM and 2300 nM.

Turning to `O=C(Cn1c2ccccc2c2nc3n(c(=O)c21)CCS3)NCCc1ccc(Cl)cc1`, in experiment [2] (at 12 µM (top of the series)), the activity change, negative = inhibition is -24.6% (inactive). On to `O=C(O)Cn1nc(-c2ccccc2)c2ccccc21`, for which the activity change, negative = inhibition in experiment [2] (at 12 µM (top of the series)) was -10.3% (inactive). With `CC1CCN(C(=O)Cn2c3ccccc3c3nc4n(c(=O)c32)CCS4)CC1`, the AC50 in experiment [1] was 5130 nM. As for `COC(=O)Cn1nc(-c2ccc(C)cc2)c2ccccc21`, the AC50 in experiment [1] is 12000 nM. Same read-out and setting: with `CC1CCN(C(=O)Cn2c3ccc(F)cc3c3nc4n(c(=O)c32)CCCS4)CC1` the figure was 2740 nM. Regarding `O=C(Cn1c2ccccc2c2nc3n(c(=O)c21)CCS3)N1CCCCC1`, the half-maximal activity concentration (AC50) in experiment [1] is 2150 nM. For the molecule `CCN(CC)C(=O)Cn1c2ccc(F)cc2c2nc3n(c(=O)c21)CCS3`, in experiment [1], the AC50 was 645 nM.

Take `O=C(Cn1c2ccccc2c2nc3n(c(=O)c21)CCS3)N1CCOCC1`: the AC50 in experiment [1] was 3570 nM.
